{"source": "the RNAGym collection of RNA variant scans (doi:10.1126/science.aae0568)", "parents": {"B1": {"name": "tRNA (parent)", "chain": "GUUCCGUUGGCGUAAUGGUAACGCGUCUCCCUCCUAAGGAGAAGACUGCGGGUUCGAGUCCCGUACGGAACG"}}, "note": "Variants at the floor of the assay were thinned out.", "data": [{"variants_of": "B1", "test": "yeast fitness relative to wild type (ratio to wild type); higher = fitter; tRNA-Arg(CCU), competitive growth, 37 C, YPD", "in_short": "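Amplicons of the tRNA-Arg(CCU) gene were sequenced, 100-nucleotide paired-end, from the start population and from each end population of a pooled yeast competition. The competition, in six parallel replicates, lasted 24 hours in YPD at 37°C. Fitness relative to wild type was calculated from changes in genotype frequencies. Genotypes had to have ≥ 100 starting reads, and estimates < 0.5 were set to 0.5.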", "values": [{"variant": "GUUCCGUUGGCGUAAUGGUAACGCGUCUCCCUCCUAAGGAGAAGGUUGCGCGUUCGAGUCCCGUACCGAACG", "note": "[A45G C46U G51C G67C]", "yeast fitness": "≤ 0.5"}, {"variant": "GUUCCGUUGGCGUAAUGGUAACGCGUCUCCCUCCUAAGGAGAAGCCUGCGGGUUCGAGUCCUGUACGGAACG", "note": "[A45C C62U]", "yeast fitness": 0.842}, {"variant": "GUUCCGUUGGCGUAAUGGUAACGCGUCUCCCUCCUAAGGAGAAGCCUGCAGGUUCGAGUCCUGUACGGAACG", "note": "[A45C G50A C62U]", "yeast fitness": 0.868}, {"variant": "GUUCCGUUGGCGUAAUGGUAACGCGUCUCCCUCCUAAGGAGAAGUCUGCGGGUUCGAGUCACGUACAGAACG", "note": "[A45U C61A G67A]", "yeast fitness": "≤ 0.5"}, {"variant": "GUUCCGUUGGCGUAAUGGUAACGCGUCUCCCUCCUAAGGAGAACACUGCCGGUUCGGGUCCCGUCCGGAACG", "note": "[G44C G50C A57G A65C]", "yeast fitness": 0.561}, {"variant": "GUUCCGUUGGCGUAAUGGUAACGCGUCUCCCUCCUAAGGAGAAGGCUGCGAGUUCGAGUCCCGUACGGAACG", "note": "[A45G G51A]", "yeast fitness": 0.716}, {"variant": "GUUCCGUUGGCGUAAUGGUAACGCGUCUCCCUCCUAAGGAGAAGGCUGCGGGUUAGACUCCCGUACGGAACG", "note": "[A45G C55A G58C]", "yeast fitness": 0.537}, {"variant": "GUUCCGUUGGCGUAAUGGUAACGCGUCUCCCUCCUAAGGAGAAGCCUGCGGGUUCGAGUCCCGUACGCAACG", "note": "[A45C G68C]", "yeast fitness": 0.839}, {"variant": "GUUCCGUUGGCGUAAUGGUAACGCGUCUCCCUCCUAAGGAGAACACUACGGGUUCGAAUCCCGUACGGAACG", "note": "[G44C G48A G58A]", "yeast fitness": 0.881}, {"variant": "GUUCCGUUGGCGUAAUGGUAACGCGUCUCCCUCCUAAGGAGAACACCGCGGGUUCGAAUCCCGUACGGAACG", "note": "[G44C U47C G58A]", "yeast fitness": 0.766}, {"variant": "GUUCCGUUGGCGUAAUGGUAACGCGUCUCCCUCCUAAGGAGAACACUGCGGGUUCGAGUCCUGUAGGGAACG", "note": "[G44C C62U C66G]", "yeast fitness": "≤ 0.5"}, {"variant": "GUUCCGUUGGCGUAAUGGUAACGCGUCUCCCUCCUAAGGAGAAGGCUGCGGGUUCGAAUCCCGUACGGAACG", "note": "[A45G G58A]", "yeast fitness": 1.04}, {"variant": "GUUCCGUUGGCGUAAUGGUAACGCGUCUCCCUCCUAAGGAGAAGUCUGCGGGUUCGAGUCCCGUCCGAAACG", "note": "[A45U A65C G68A]", "yeast fitness": 0.567}, {"variant": "GUUCCGUUGGCGUAAUGGUAACGCGUCUCCCUCCUAAGGAGAAGGCUGCGGGUUCGAAUCCCGUUCGGAACG", "note": "[A45G G58A A65U]", "yeast fitness": 0.741}, {"variant": "GUUCCGUUGGCGUAAUGGUAACGCGUCUCCCUCCUAAGGAGAAGGCUGCGGGUUCGAGUCCCGUAAGGAACG", "note": "[A45G C66A]", "yeast fitness": 0.581}, {"variant": "GUUCCGUUGGCGUAAUGGUAACGCGUCUCCCUCCUAAGGAGAAGGCUGCGGGUUCGAGUCCGGUACGGAACG", "note": "[A45G C62G]", "yeast fitness": 0.832}, {"variant": "GUUCCGUUGGCGUAAUGGUAACGCGUCUCCCUCCUAAGGAGAAGGCUGCGGGUUCGAGUCCAGUACGGAACG", "note": "[A45G C62A]", "yeast fitness": 0.8}, {"variant": "GUUCCGUUGGCGUAAUGGUAACGCGUCUCCCUCCUAAGGAGAAGGCUGCAGGUCCGAGUCCCGUACGGAACG", "note": "[A45G G50A U54C]", "yeast fitness": "≤ 0.5"}, {"variant": "GUUCCGUUGGCGUAAUGGUAACGCGUCUCCCUCCUAAGGAGAAGUCUGCGGGUUCGAGUCCCGUAAGGAACG", "note": "[A45U C66A]", "yeast fitness": 0.649}, {"variant": "GUUCCGUUGGCGUAAUGGUAACGCGUCUCCCUCCUAAGGAGAAGUCUGCGGGUUCGAGUCCCGUAUGGAACG", "note": "[A45U C66U]", "yeast fitness": 0.979}, {"variant": "GUUCCGUUGGCGUAAUGGUAACGCGUCUCCCUCCUAAGGAGAAGUCUACGGGUUCGAGUCCCGUAGGGAACG", "note": "[A45U G48A C66G]", "yeast fitness": "≤ 0.5"}, {"variant": "GUUCCGUUGGCGUAAUGGUAACGCGUCUCCCUCCUAAGGAGAAGUCUGCGGGUUCCAAUCCCGUUCGGAACG", "note": "[A45U G56C G58A A65U]", "yeast fitness": 0.5}, {"variant": "GUUCCGUUGGCGUAAUGGUAACGCGUCUCCCUCCUAAGGAGAAGGCUGCGGGUUCGAGUCCCGUACGGACCG", "note": "[A45G A70C]", "yeast fitness": 0.989}, {"variant": "GUUCCGUUGGCGUAAUGGUAACGCGUCUCCCUCCUAAGGAGAAGGUUGCGCGUUCGAGUCCCGUACGGAACG", "note": "[A45G C46U G51C]", "yeast fitness": "≤ 0.5"}, {"variant": "GUUCCGUUGGCGUAAUGGUAACGCGUCUCCCUCCUAAGGAGAAGGCUGCGGGUUUGAGUCCCGUACAGAACG", "note": "[A45G C55U G67A]", "yeast fitness": 0.656}, {"variant": "GUUCCGUUGGCGUAAUGGUAACGCGUCUCCCUCCUAAGGAGAAGUCUGGGGGUUCGAGUCCCGUACGGAUCG", "note": "[A45U C49G A70U]", "yeast fitness": 0.63}, {"variant": "GUUCCGUUGGCGUAAUGGUAACGCGUCUCCCUCCUAAGGAGAAGUCUGCGGGUUGGAGUCCCGUACGGAACG", "note": "[A45U C55G]", "yeast fitness": 0.528}, {"variant": "GUUCCGUUGGCGUAAUGGUAACGCGUCUCCCUCCUAAGGAGAAGUCUGCGGGUUAGAGUCCCGUACGGAACG", "note": "[A45U C55A]", "yeast fitness": 0.566}, {"variant": "GUUCCGUUGGCGUAAUGGUAACGCGUCUCCCUCCUAAGGAGAAGCCCGCGGGUUCGAGUCCCGCCCGGAACG", "note": "[A45C U47C U64C A65C]", "yeast fitness": 0.725}, {"variant": "GUUCCGUUGGCGUAAUGGUAACGCGUCUCCCUCCUAAGGAGAACACUGCGGGUUCGAGUUCCGUACGGAGCG", "note": "[G44C C60U A70G]", "yeast fitness": "≤ 0.5"}, {"variant": "GUUCCGUUGGCGUAAUGGUAACGCGUCUCCCUCCUAAGGAGAAGGCUGCGGGGUCGAGUCCCGUAUGGUACG", "note": "[A45G U53G C66U A69U]", "yeast fitness": "≤ 0.5"}, {"variant": "GUUCCGUUGGCGUAAUGGUAACGCGUCUCCCUCCUAAGGAGAACACUGCGGGUUCGAGUACCGUACGGAACG", "note": "[G44C C60A]", "yeast fitness": 0.572}, {"variant": "GUUCCGUUGGCGUAAUGGUAACGCGUCUCCCUCCUAAGGAGAACACUGGGGGUUCGAGUCCCGAACGGAACG", "note": "[G44C C49G U64A]", "yeast fitness": "≤ 0.5"}, {"variant": "GUUCCGUUGGCGUAAUGGUAACGCGUCUCCCUCCUAAGGAGAAGCUUGCGGGUUCGAGUCCCGUACGGAACG", "note": "[A45C C46U]", "yeast fitness": 1.02}, {"variant": "GUUCCGUUGGCGUAAUGGUAACGCGUCUCCCUCCUAAGGAGAAGGCUGCGGGUUUGAGUCCCGUCCGGAACG", "note": "[A45G C55U A65C]", "yeast fitness": "≤ 0.5"}, {"variant": "GUUCCGUUGGCGUAAUGGUAACGCGUCUCCCUCCUAAGGAGAAGGCUGCGGGUUUGAGUCCCGUGCGGAACG", "note": "[A45G C55U A65G]", "yeast fitness": 0.544}, {"variant": "GUUCCGUUGGCGUAAUGGUAACGCGUCUCCCUCCUAAGGAGAAGUCUGCGGGUUCGAGUCCGCUACGGAACG", "note": "[A45U C62G G63C]", "yeast fitness": "≤ 0.5"}, {"variant": "GUUCCGUUGGCGUAAUGGUAACGCGUCUCCCUCCUAAGGAGAAGCCUGCGGGUUCGAGUCCCAUACGGUACG", "note": "[A45C G63A A69U]", "yeast fitness": 0.793}]}]}
